# Shown are actives, neighbours in structure and some others; about 1.4% of the full set was active somewhere.
# PG9 binder – binders of HIV-1 gp120 antibody PG9, primary screen, biochemical, TR-FRET. HIV-1 gp120 / PG9 antibody interaction. TR-FRET gp120-PG9 antibody binding. inhibition, % at 6.7 µM. hit rate 0.43% among 360,000. AID 624416, 2012; in the data active = inhibition above about 8.5%
# NR2E3 ag-1 – NR2E3 agonists in two-hybrid cells, primary screen, cell-based, luminescence, CHO-S, Gal4-NCOR/VP16-NR2E3; inhibition of corepressor binding, % at 3.98 µM; AID 602229, 2012; luciferase; hit rate 0.35% among 360,000;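 active = inhibition above the mean of all tested compounds plus 3 SD, cut at about 70% in these data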;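 note: 0% = DMSO with NR2E3 transfected cells and 100% = cells lacking NR2E3 construct; higher means lower luciferase signal from less NR2E3 corepressor binding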
# Rev-erbA mod – modulators of Rev-erb alpha DNA binding, primary screen, biochemical, FITC-DNA, fluorescence polarization, uHTS | activity, % at 10 µM | Rev-erbα–FITC-DNA binding, 90 min | AID 1259318, 2017 | hit rate 0.79% among 370,000 | Nuclear receptor subfamily 1 group D member 1 (Homo sapiens), P20393;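 active = activity above about 14%, limit read from the data; passing the limit was not always enough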;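 note: 0% = DMSO wells with 35 nM protein and 100% = DMSO wells with 750 nM protein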
# Target sequence (P20393 whole entry, looked up): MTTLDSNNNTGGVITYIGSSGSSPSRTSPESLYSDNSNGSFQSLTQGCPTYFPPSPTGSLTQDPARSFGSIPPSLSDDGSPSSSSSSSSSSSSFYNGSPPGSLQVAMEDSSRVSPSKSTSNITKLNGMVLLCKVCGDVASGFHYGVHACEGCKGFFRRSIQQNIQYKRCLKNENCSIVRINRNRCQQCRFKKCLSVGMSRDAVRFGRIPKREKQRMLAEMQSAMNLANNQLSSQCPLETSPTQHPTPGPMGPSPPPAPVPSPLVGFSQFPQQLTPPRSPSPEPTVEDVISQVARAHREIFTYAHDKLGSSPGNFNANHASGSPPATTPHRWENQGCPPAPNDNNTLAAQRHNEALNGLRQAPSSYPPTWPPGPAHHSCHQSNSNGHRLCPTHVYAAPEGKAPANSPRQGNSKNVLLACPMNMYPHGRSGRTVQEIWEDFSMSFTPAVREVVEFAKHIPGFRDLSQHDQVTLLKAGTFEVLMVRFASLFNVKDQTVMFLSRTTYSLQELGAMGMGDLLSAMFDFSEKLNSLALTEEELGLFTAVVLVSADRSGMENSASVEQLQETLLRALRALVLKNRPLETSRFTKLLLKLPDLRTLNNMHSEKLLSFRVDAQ
# NR2E3 ag-2 – inhibitors of NR2E3-RetCOR corepressor binding, primary screen, NR2E3 agonist project, biochemical, TR-FRET, GST-NR2E3, biotin-RetCOR. 1536-well. inhibition of corepressor binding, % at 4.78 µM. hit rate 0.12% among 320,000;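 active = percent inhibition above the cutoff of mean plus 3 SD of all tested compounds, set per screening campaign, cut at about 20% in these data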;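 note: 0% = DMSO wells and 100% = biotin wells as full block of FRET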
#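 system = GST-tagged NR2E3 plus biotinylated RetCOR corepressor | input = 1.35 nM GST-NR2E3 | also added = 7 nM biotin-RetCOR | schedule = 5 h incubation at 4 °C | measured by = TR-FRET with europium anti-GST and streptavidin-D2, 340 nm excitation | read-out = percent loss of FRET ratio relative to control wells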
# Rev-erbA confirm – modulators of Rev-erb alpha DNA binding, confirmation, biochemical, FITC-DNA, fluorescence polarization, single point; shares compounds with Rev-erbA mod; 90 min; activation, % at 25 µM; hit rate 61% among 3,000; AID 1259319, 2017;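 active = activation at or above a set limit, or at least 3 SD above the negative control mean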;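 note: 0% = 35 nM protein with DMSO and 100% = 750 nM protein high control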
# RORg DNA counter – modulation of RORgamma DNA binding, dose response, counter-screen for Rev-erb alpha modulator project, biochemical, fluorescence polarization, FITC-DNA. purified RORgamma protein-FITC-DNA binding. shares compounds with Rev-erbA mod. IC50, µM. AID 1259320, 2017. hit rate 8% among 910;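 active = Compounds whose fitted half-maximal concentration for disrupting protein-DNA binding is below 10 micromolar; the record names Rev-erb in its text, so the target is in doubt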
# * = called active by the depositor; i = inactive; x = no result given.
SMILES,PG9 binder,NR2E3 ag-1,Rev-erbA mod,NR2E3 ag-2,Rev-erbA confirm,others
Nc1c2c(nc3ccccc13)CCN(Cc1ccccc1)C2,-1,-23,32*,-1,34*,RORg DNA counter=>40
CC(C)COC(=O)c1ccccc1C(=O)OCC(C)C,0,-9,-5,-1,x,
CC(C)C(NC(=O)OCc1ccccc1)P(=O)(Oc1ccccc1)Oc1ccccc1 (stereo unspecified),x,x,7,x,x,
C#C[C@@H]1CC2C3CCC4=C[C@@H](OC(C)=O)CCC4C3CC[C@]2(C)[C@H]1OC(C)=O (stereo partly specified),x,x,6,x,x,
CCN(CC)c1ccc(/C=C2\C(=O)NC(=S)N(C)C2=O)o1,-10,-115,57*,-4,62*,RORg DNA counter=>40
C=C(C)c1cccc(C(C)(C)NC(=O)NC2CN3CCC2CC3)c1 (stereo unspecified),0,-6,38*,-1,46*,
CN1C(=O)C(=Cc2ccc(N3CCCCC3)o2)C(=O)N(C)C1=S,-4,-51,40*,-4,47*,RORg DNA counter=>40
O=C(CN1CCOCC1)c1cccc2ccccc12,0,-3,7,2,x,
Cc1c(C(=O)c2cccc3ccccc23)c2cccc3c2n1[C@H](CN1CCOCC1)CO3,-3,-35,27*,5,16*,
CC(=O)OCC1=C(C(=O)O)N2C(=O)[C@@H](NC(=O)CCCC(N)C(=O)O)C2SC1 (stereo partly specified),x,x,8,x,x,
O=C(O)c1ccccc1-c1c2cc(Br)c(=O)cc-2oc2[c]([Hg])c(O)c(Br)cc12,x,x,118*,x,79*,
O=c1[nH]c(=O)n(Cc2ccc(F)cc2)c(O)c1C=Nc1ccc(Cl)cc1,1,-5,125*,3,9,
Cc1ccc(OC(=O)N(C)C[C@H]2OCc3cnnn3CCCC(=O)N([C@H](C)CO)C[C@H]2C)cc1,1,x,-1,x,x,
O=C1NC(=O)C(=Cc2ccc(N3CCOCC3)o2)C(=O)N1,-6,-10,30*,-7,28*,
CC(=O)[O][Hg][c]1ccccc1,x,x,-4,x,x,
CCCCCn1c(=O)c(C(=O)Nc2ccccc2Cl)c(O)c2ccccc21,-1,-20,76*,0,33*,RORg DNA counter=i
CC[C@@]1(O)C(=O)OCc2c1cc1n(c2=O)Cc2cc3ccccc3nc2-1,x,x,x,-1,x,
C[C@H]1[C@H](O)[C@@H](C)/C=C/C=C/CC/C=C/C=C/C=C/C=C/C(OC2O[C@H](C)[C@@H](O)[C@H](N)[C@@H]2O)CC2O[C@](O)(CC(O)C(O)CCC(O)CC(O)CC(O)CC(=O)O[C@H]1C)CC(O)C2C(=O)O (stereo partly specified),x,x,-1,x,x,
CO[C@H]([C@H](C)/C=C/N(C)C=O)[C@@H](C)C(=O)CC[C@H](C)[C@H](O)[C@H](C)[C@H]1OC(=O)/C=C/C(C)=C/[C@H](O)[C@H](OC)C[C@@H]2C=CC[C@@H](C[C@H](OC)[C@@H](CO)[C@@H](OC)C[C@@H](OC)[C@@H]1C)O2,x,x,-9,x,x,
Cc1ccc(/C=C2\C(=O)NC(=S)N(c3ccc(F)cc3)C2=O)o1,2,3,1,x,x,
CC(C)CCn1c(=O)c(C(=O)Nc2ccccc2S(N)(=O)=O)c(O)c2ccccc21,8,-31,29*,-1,21*,
CN1C(=O)C(=Cc2ccc(SC3CCCCC3)o2)C(=O)N(C)C1=O,-2,-34,-4,-2,x,
COc1cc2c(cc1OC)[C@@]13CCN4CC5=CCOC6CC(=O)N2C1[C@H]6[C@H]5C[C@H]43 (stereo partly specified),x,x,10,x,x,
CCOc1ccc(N=Cc2c(O)n(Cc3ccccc3)c(=S)[nH]c2=O)cc1,1,12,41*,1,10,
C=CC[C@]1(O)CCC2C3CCC4=CC(=O)CCC4=C3C=C[C@@]21C (stereo partly specified),x,x,-5,x,x,
C1=C(c2c[nH]c3ccccc23)CCN(Cc2ccccc2)C1,-1,-19,1,2,x,
CCN(CC)c1ccc(C=C2C(=O)N(C)C(=S)N(C)C2=O)o1,-3,-1,35*,-2,15,
Cc1cc(C)cc(N2C(=O)/C(=C\c3ccc(N4CCN(C)CC4)o3)C(=O)NC2=S)c1,-6,-4,17*,-1,11,

# Screens as filed in PubChem.
